{
  "source": "ChEMBL document CHEMBL1153564",
  "about": "(Antimicrob Agents Chemother, 2008)",
  "key": {"Candida albicans [1]": {"system": "Candida albicans", "experiment": "Antifungal activity against Candida albicans K-1 infected in neutropenic ICR/Swiss mouse candidiasis model assessed as dose required to maintain […] of 3.90 +/- 0.15 log10CFU per kidney administered intraperitoneally once every 96 hrs measured per 96 hrs", "type": "functional", "in_short": "(§1)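 Neutropenic mice were infected iv with C. albicans K-1 2 h before therapy. Total doses of 1.25, 5, 20, 80 and 320 mg/kg/96 h were split into 1, 2, 4 or 6 ip doses (q96h, q48h, q24h, q16h), three mice per regimen. Effect is the log10 CFU/kidney relative to untreated controls at 96 h. Static and 1-log doses were taken from a Hill model fit.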"}, "Candida albicans [2]": {"system": "Candida albicans", "experiment": "Antifungal activity against Candida albicans K-1 infected in neutropenic ICR/Swiss mouse candidiasis model assessed as reduction of […] in kidney at 20 mg/kg, ip administered 2 hrs postinfection as single dose measured within 1 to 4 hrs post dosing by time-kill assay", "type": "functional, organism-based", "parameters": "dose 20 mg/kg", "in_short": "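Single ip dose (20, 5 or 1.25 mg/kg) given 2 h after iv infection of neutropenic mice with K-1. Three treated and three control mice were sampled at intervals over 96 h for kidney CFU. PAFE is the time for treated burden to rise 1 log10 after serum levels fall below MIC, minus the same time in controls. Free drug was taken as 1%.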"}, "Candida albicans [3]": {"system": "Candida albicans", "experiment": "Antifungal activity against Candida albicans K-1 infected in neutropenic ICR/Swiss mouse candidiasis model assessed as prolongation of fungal growth suppression at 1.25 mg/kg, ip administered 2 hrs postinfection as single dose by time-kill assay", "type": "functional", "details": "route intraperitoneal", "in_short": "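Single ip dose of 1.25, 5 or 20 mg/kg given 2 h after iv infection of neutropenic mice. Groups of 3 treated and 3 control mice sampled at 1–24 h intervals over 96 h. Kidney homogenates plated on SDA, 24 h at 35°C. PAFE = time for treated burden to rise 1 log10 CFU/kidney after serum level fell below MIC, minus the same time in controls.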"}, "Nakaseomyces glabratus [4]": {"system": "Nakaseomyces glabratus", "experiment": "Antifungal activity against Candida glabrata 33616 assessed as partial growth inhibition after 24 hrs by CLSI end point method", "type": "functional", "details": "Nakaseomyces glabratus, 33616, 24 h", "in_short": "(§2)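 Two end points were read against the drug-free control well: partial growth inhibition (the CLSI end point) and complete inhibition. Run in duplicate on four separate occasions; the value is the mean. Drug stock was made in DMSO and diluted in 0.9% NaCl.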"}, "Nakaseomyces glabratus [5]": {"system": "Nakaseomyces glabratus", "experiment": "Antifungal activity against Candida glabrata 5376 infected in neutropenic ICR/Swiss mouse candidiasis model assessed as dose required to maintain […] of 3.71 +/- 0.21 log10CFU per kidney administered intraperitoneally every 24 hrs up to 4 days measured per 96 hrs"}, "Candida albicans [6]": {"system": "Candida albicans", "experiment": "Antifungal activity against Candida albicans 98-17 assessed as complete growth inhibition after 24 hrs by CLSI end point method", "type": "functional", "details": "98-17, 24 h", "in_short": "(§3)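 CLSI M27-A2 broth dilution. Two end points read against the drug-free control well: partial inhibition (CLSI end point) and complete inhibition. Run in duplicate on four separate occasions; value is the mean. Drug stock in DMSO, diluted in 0.9% NaCl.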"}, "Candida albicans [7]": {"system": "Candida albicans", "experiment": "Antifungal activity against Candida albicans K-1 infected in neutropenic ICR/Swiss mouse candidiasis model assessed as reduction of […] in kidney at 1.25 mg/kg, ip administered 2 hrs postinfection as single dose measured within 1 to 4 hrs post dosing by time-kill assay", "type": "functional, organism-based", "parameters": "dose 1.25 mg/kg", "in_short": "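Neutropenic mice given a single ip dose (1.25, 5 or 20 mg/kg) 2 h after tail-vein infection. Kidneys from 3 mice per time point collected nine times over 96 h. Homogenates serially diluted 1:10 and plated on SDA, 24 h at 35°C. Detection limit 100 CFU/ml.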"}, "Serum [8]": {"system": "Serum", "experiment": "Fraction unbound in Candida albicans K-1 infected neutropenic ICR/Swiss mouse serum at 5 mg/kg, ip administered 2 hrs postinfection as single dose", "type": "ADME, organism-based", "parameters": "dose 5 mg/kg, route intraperitoneal", "details": "in vivo"}, "Candida tropicalis": {"system": "Candida tropicalis", "experiment": "Antifungal activity against Candida tropicalis 98-234 infected in neutropenic ICR/Swiss mouse candidiasis model assessed as dose required to maintain […] of 3.81 +/- 0.33 log10CFU per kidney administered intraperitoneally every 24 hrs up to 4 days measured per 24 hrs", "type": "functional"}, "Nakaseomyces glabratus [9]": {"system": "Nakaseomyces glabratus", "experiment": "Antifungal activity against Candida glabrata 33609 assessed as partial growth inhibition after 24 hrs by CLSI end point method", "type": "functional", "details": "Nakaseomyces glabratus, 33609, 24 h", "in_short": "as §3"}, "Candida albicans [10]": {"system": "Candida albicans", "experiment": "Antifungal activity against Candida albicans K-1 infected in neutropenic ICR/Swiss mouse candidiasis model assessed as dose required to maintain […] of 3.90 +/- 0.15 log10CFU per kidney administered intraperitoneally every 48 hrs up to 4 days measured per 96 hrs", "type": "functional", "in_short": "as §1"}, "Nakaseomyces glabratus [11]": {"system": "Nakaseomyces glabratus", "experiment": "Antifungal activity against Candida glabrata 5376 infected in neutropenic ICR/Swiss mouse candidiasis model assessed as […] burden per kidney administered intraperitoneally every 16 hrs up to 4 days measured per 96 hrs", "type": "functional", "details": "Nakaseomyces glabratus, 5376, Kidney, ip", "in_short": "(§4)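 Neutropenic ICR/Swiss mice infected i.v. with the strain; therapy began 2 h later. Total doses of 1.25–320 mg/kg/96 h were given i.p. as 1, 2, 4 or 6 doses (q96h, q48h, q24h, q16h), three mice per regimen. Kidney CFU were counted after 4 days. Effect is the change from untreated controls at the end of therapy.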"}, "Nakaseomyces glabratus [12]": {"system": "Nakaseomyces glabratus", "experiment": "Antifungal activity against Candida glabrata 5376 infected in neutropenic ICR/Swiss mouse candidiasis model assessed as […] burden per kidney administered intraperitoneally every 48 hrs up to 4 days measured per 96 hrs", "type": "functional", "details": "Nakaseomyces glabratus, 5376, Kidney, ip", "in_short": "as §4"}, "Candida albicans [13]": {"system": "Candida albicans", "experiment": "Antifungal activity against Candida albicans 98-210 assessed as complete growth inhibition after 24 hrs by CLSI end point method", "type": "functional", "details": "98-210, 24 h", "in_short": "as §3"}, "Candida albicans [14]": {"system": "Candida albicans", "experiment": "Antifungal activity against Candida albicans K-1 infected in neutropenic ICR/Swiss mouse candidiasis model assessed as dose required for 1-log10 reduction in […] per kidney administered intraperitoneally every 24 hrs up to 4 days measured per 24 hrs", "type": "functional"}, "Candida albicans [15]": {"system": "Candida albicans", "experiment": "Antifungal activity against Candida albicans 98-210 infected in neutropenic ICR/Swiss mouse candidiasis model assessed as fungal count per kidney administered 2 hrs postinfection measured up to 48 hrs", "type": "functional", "in_short": "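Untreated neutropenic mice infected via the tail vein (inoculum about 6.1 log10 CFU/ml, 0.1 ml). Growth is the rise in kidney CFU over 48 h. Kidneys were homogenised, serially diluted 1:10 and plated on SDA for 24 h at 35°C. Mean of three mice.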"}, "Candida albicans [16]": {"system": "Candida albicans", "experiment": "Antifungal activity against Candida albicans 580 assessed as partial growth inhibition after 24 hrs by CLSI end point method", "type": "functional", "details": "Candida albicans, 580, 24 h", "in_short": "as §3"}, "Nakaseomyces glabratus [17]": {"system": "Nakaseomyces glabratus", "experiment": "Antifungal activity against Candida glabrata 34341 infected in neutropenic ICR/Swiss mouse candidiasis model assessed as fungal count per kidney administered 2 hrs postinfection measured up to 48 hrs", "type": "functional", "in_short": "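Female ICR/Swiss mice (23–27 g) made neutropenic with cyclophosphamide s.c. (150 mg/kg day −4, 100 mg/kg day −1, 100 mg/kg day +2). Infected by tail vein with 0.1 ml inoculum (~6.1 log10 CFU/ml). Kidneys of untreated mice were homogenised and plated on SDA for 24 h at 35°C. Growth over 48 h is given as log10 CFU/kidney.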"}, "Serum [18]": {"system": "Serum", "experiment": "Fraction unbound in Candida albicans K-1 infected neutropenic ICR/Swiss mouse serum at 20 mg/kg, ip administered 2 hrs postinfection as single dose measured after 12 hrs", "type": "ADME, organism-based", "parameters": "dose 20 mg/kg, route intraperitoneal", "details": "in vivo"}, "Nakaseomyces glabratus [19]": {"system": "Nakaseomyces glabratus", "experiment": "Antifungal activity against Candida glabrata 5592 assessed as partial growth inhibition after 24 hrs by CLSI end point method", "type": "functional", "details": "Nakaseomyces glabratus, 5592, 24 h", "in_short": "as §2"}},
  "note": "Activity calls are given as the source filed them. The rule behind the calls is not given here. Starred links: 1 amine or outer side, 2 acyl side, 3 side chain; linkers in the order of their positions; H or OH if unused. Positions of bridges follow the written chain, without caps; N, C: chain ends. Non-standard residues stand in square brackets, D forms with d. Residues, ends and D or L forms follow the SMILES beside them. *: point of attachment. pTerphenylCO(4''-OnC5H11) = CCCCCOc1ccc(-c2ccc(-c3ccc(C(=O)*)cc3)cc2)cc1; Orn(4R-OH,5R-OH) = O=C([C@H](C[C@@H](O)[C@@H](O)N[*:3])N[*:1])[*:2]; hTyr(3S-OH,4S-OH) = N[C@H](C(=O)O)[C@H](O)[C@@H](O)c1ccc(O)cc1; Pro(3S-OH,4S-Me) = C[C@H]1CN[C@H](C(=O)O)[C@H]1O; Hyp = O=C(O)[C@@H]1C[C@@H](O)CN1",
  "data": [
    {"smiles": "CCCCCOc1ccc(-c2ccc(-c3ccc(C(=O)N[C@H]4C[C@@H](O)[C@@H](O)NC(=O)[C@@H]5[C@@H](O)[C@@H](C)CN5C(=O)[C@H]([C@@H](C)O)NC(=O)[C@H]([C@H](O)[C@@H](O)c5ccc(O)cc5)NC(=O)[C@@H]5C[C@@H](O)CN5C(=O)[C@H]([C@@H](C)O)NC4=O)cc3)cc2)cc1", "note": "[ANIDULAFUNGIN] ({pTerphenylCO(4''-OnC5H11)}-[Orn(4R-OH,5R-OH)]T[Hyp][hTyr(3S-OH,4S-OH)]T[Pro(3S-OH,4S-Me)]; lactam 1-C)", "values": [
      {"measurement": "Activity", "setting": "Candida albicans [1]", "result": 3.07, "unit": "mg/kg"},
      {"measurement": "Activity", "setting": "Candida albicans [2]", "result": "Active"},
      {"measurement": "Activity", "setting": "Candida albicans [3]", "result": 56, "unit": "h"},
      {"measurement": "MIC", "setting": "Nakaseomyces glabratus [4]", "result": 1, "unit": "µg/mL"},
      {"measurement": "Activity", "setting": "Nakaseomyces glabratus [5]", "result": 17.6, "unit": "mg/kg"},
      {"measurement": "MIC", "setting": "Candida albicans [6]", "result": 0.12, "unit": "µg/mL"},
      {"measurement": "Activity", "setting": "Candida albicans [7]", "result": "Active"},
      {"measurement": "Fu", "setting": "Serum [8]", "result": 1, "unit": "%"},
      {"measurement": "Activity", "setting": "Candida tropicalis", "result": 3.81, "unit": "mg/kg"},
      {"measurement": "MIC", "setting": "Nakaseomyces glabratus [9]", "result": 0.03, "unit": "µg/mL"},
      {"measurement": "Activity", "setting": "Candida albicans [10]", "result": 5.01, "unit": "mg/kg"},
      {"measurement": "ED50", "setting": "Nakaseomyces glabratus [11]", "result": 26.3, "unit": "mg/kg"},
      {"measurement": "ED50", "setting": "Nakaseomyces glabratus [12]", "result": 13.4, "unit": "mg/kg"},
      {"measurement": "MIC", "setting": "Candida albicans [13]", "result": 0.06, "unit": "µg/mL"},
      {"measurement": "Activity", "setting": "Candida albicans [14]", "result": 2, "unit": "mg/kg"},
      {"measurement": "log10cfu", "setting": "Candida albicans [15]", "result": 3.5},
      {"measurement": "MIC", "setting": "Candida albicans [16]", "result": 0.015, "unit": "µg/mL"},
      {"measurement": "log10cfu", "setting": "Nakaseomyces glabratus [17]", "result": 1.82},
      {"measurement": "Fu", "setting": "Serum [18]", "result": 1, "unit": "%"},
      {"measurement": "MIC", "setting": "Nakaseomyces glabratus [19]", "result": 0.06, "unit": "µg/mL"}
    ]}
  ]
}
